ChEMBL document CHEMBL1949532, “Novel dendrimeric lipopeptides with antifungal activity” (Bioorg Med Chem Lett, 2012)
pEC50: −log10 of the molar value. Values after ≈ are worked out from the molar mass of the structure shown. Active and inactive are the calls of the source. No cut-off for these calls is given here.

Assays:
Candida parapsilosis = test: Antifungal activity against Candida parapsilosis ATCC 22019 after 24 to 48 hrs by serial broth microdilution susceptibility test; type: functional; conditions: Lodderomyces parapsilosis
How it was run: (§1)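 MIC determined by serial microdilution in microplates. Candida inocula were prepared in L-glutamine-deficient RPMI-1640 medium.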

[1] = test system: Klebsiella pneumoniae subsp. pneumoniae; test: Antibacterial activity against Klebsiella pneumoniae subsp. pneumoniae ATCC 13882 after 18 to 24 hrs by serial broth microdilution susceptibility test; type: functional; how it was run: as §1
Pseudomonas aeruginosa = test: Antibacterial activity against Pseudomonas aeruginosa ATCC 27853 after 18 to 24 hrs by serial broth microdilution susceptibility test; type: functional; how it was run: as §1
Staphylococcus aureus [2] = test: Antibacterial activity against Staphylococcus aureus ATCC 43300 after 18 to 24 hrs by serial broth microdilution susceptibility test; type: functional; how it was run: as §1
[3] = Toxicity in human erythrocytes assessed as hemolysis at 50 uM after 30 mins by spectrophotometry; type: cell-based, Erythrocyte; conditions: read-out: Activity
How it was run: (§2)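 Human erythrocytes suspended in PBS were exposed to lipopeptides at 0.001–0.4 mmol/l and hemolysis was measured.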

[4] = test system: Bordetella bronchiseptica; test: Antibacterial activity against Bordetella bronchiseptica ATCC 4617 after 18 to 24 hrs by serial broth microdilution susceptibility test; type: functional; how it was run: as §1
Pichia kudriavzevii = test: Antifungal activity against Candida krusei ATCC 6258 after 24 to 48 hrs by serial broth microdilution susceptibility test; type: functional; how it was run: as §1
Escherichia coli [5] = test: Antibacterial activity against Escherichia coli ATCC BAA-198 after 18 to 24 hrs by serial broth microdilution susceptibility test; type: functional; how it was run: as §1
Staphylococcus aureus [6] = test: Antibacterial activity against Staphylococcus aureus ATCC 25923 after 18 to 24 hrs by serial broth microdilution susceptibility test; type: functional; how it was run: as §1
Candida albicans [7] = test: Antifungal activity against Candida albicans ATCC 90028 after 24 to 48 hrs by serial broth microdilution susceptibility test; type: functional; how it was run: as §1
Escherichia coli [8] = test: Antibacterial activity against Escherichia coli ATCC 25922 after 18 to 24 hrs by serial broth microdilution susceptibility test; type: functional; how it was run: as §1
Acinetobacter baumannii = test: Antibacterial activity against Acinetobacter baumannii ATCC 19606 after 18 to 24 hrs by serial broth microdilution susceptibility test; type: functional; conditions: ATCC 19606 = CIP 70.34 = JCM 6841; how it was run: as §1
[9] = Toxicity in human erythrocytes suspended in L-glutamine deficient RPMI-1640 assessed as hemolysis after 30 mins by spectrophotometry relative to human erythrocytes suspended in PBS buffer; type: cell-based; conditions: erythrocyte, 0.5 h
How it was run: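 Hemolysis was measured for human erythrocytes resuspended in L-glutamine-deficient RPMI-1640 (the Candida MIC medium) and compared with erythrocytes suspended in PBS.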

[10] = Toxicity in human erythrocytes assessed as hemolysis at above MIC after 30 mins by spectrophotometry; type: cell-based; conditions: erythrocyte, 0.5 h; how it was run: as §2
[11] = Toxicity in human erythrocytes assessed as hemolysis at 100 uM after 30 mins by spectrophotometry; type: cell-based, Erythrocyte; conditions: read-out: Activity; how it was run: as §2
[12] = Toxicity in human erythrocytes assessed as hemolysis at 300 uM after 30 mins by spectrophotometry; type: cell-based, Erythrocyte; conditions: read-out: Activity; how it was run: as §2
Candida albicans [13] = test: Antifungal activity against Candida albicans ATCC 10231 assessed as increase in intracellular potassium release after 30 mins; type: functional, organism-based
How it was run: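 Efflux of K+ from C. albicans cells was monitored continuously with a potassium-selective electrode. Release was expressed relative to a positive control, and EK50 was taken as the concentration releasing 50% of intracellular potassium.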

Candida albicans [14] = test: Inhibition of beta (1,3) glucan synthase in Candida albicans cell membrane using UDP-Glc as substrate assessed as aniline blue-glucan complex formation at 187 uM by microtiter-based fluorescence method
How it was run: (§3)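 β(1,3)-glucan synthase in the membrane fraction of C. albicans was assayed by a microtiter-based fluorescence method across a concentration range. Values are means of three independent experiments (SD); IC50 was determined.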

Candida albicans [15] = test: Antifungal activity against Candida albicans ATCC 10231 assessed as pseudohyphae formation at 120 uM after 6 hrs by calcofluor white and aniline blue staining-based fluorescence microscopy; type: functional, organism-based
How it was run: (§4)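 C. albicans ATCC 10231 yeast cells were incubated with compound for 6 h, at up to 2×MIC. Chitin was stained with Calcofluor White and glucan with Aniline Blue, then cells were examined by fluorescence microscopy against untreated controls.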

Candida albicans [16] = test: Inhibition of beta (1,3) glucan synthase in Candida albicans cell membrane using UDP-Glc as substrate assessed as aniline blue-glucan complex formation by microtiter-based fluorescence method; how it was run: as §3
Candida albicans [17] = test: Antifungal activity against Candida albicans ATCC 10231 assessed as morphological changes at < 60 uM after 6 hrs by calcofluor white and aniline blue staining-based fluorescence microscopy; type: functional, organism-based; how it was run: as §4

`CCCCCCCCNC(=O)[C@H](Cc1ccccc1)NC(=O)[C@H](CCCCNC(=O)[C@H](CCCCN)NC(=O)OCc1ccccc1)NC(=O)[C@H](CCCCN)NC(=O)OCc1ccccc1` gave an MIC (Candida parapsilosis) of 16 µM (≈ 14.9 µg/mL), an MIC [1] of 128 µM (≈ 119 µg/mL) and an MIC (Pseudomonas aeruginosa) of 32 µM (≈ 29.7 µg/mL). For the same compound, the MIC (Staphylococcus aureus [2]) was 16 µM (≈ 14.9 µg/mL), the hemolysis at 0.5 h, 50 µM [3] was 10% and the MIC [4] was 8 µM (≈ 7.43 µg/mL). For the same compound, the MIC (Pichia kudriavzevii) was 16 µM (≈ 14.9 µg/mL), the MIC (Escherichia coli [5]) was 8 µM (≈ 7.43 µg/mL) and the MIC (Staphylococcus aureus [6]) was 32 µM (≈ 29.7 µg/mL). The MIC (Candida albicans [7]) was 32 µM (≈ 29.7 µg/mL), the MIC (Escherichia coli [8]) was 30 µM (≈ 27.9 µg/mL) and the MIC (Acinetobacter baumannii) was 128 µM (≈ 119 µg/mL).

In the case of `CCCCCCCCCCCCNC(=O)[C@H](Cc1ccccc1)NC(=O)[C@H](CCCCNC(=O)[C@@H](N)CCCCN)NC(=O)[C@@H](N)CCCCN.Cl.Cl.Cl.Cl`, the MIC (Candida parapsilosis) was 4 µM, the MIC [1] was > 256 µM and the MIC (Pseudomonas aeruginosa) was 64 µM. The Activity [9] was “Non-toxic”, the MIC (Staphylococcus aureus [2]) was 4 µM and the MIC [4] was 8 µM. For the same compound, the MIC (Pichia kudriavzevii) was 4 µM, the Activity [10] was “Toxic” and the MIC (Escherichia coli [5]) was 64 µM. It also gave an MIC (Staphylococcus aureus [6]) of 8 µM, an MIC (Candida albicans [7]) of 16 µM and an MIC (Escherichia coli [8]) of 32 µM. For the same compound, the MIC (Acinetobacter baumannii) was > 256 µM.

In the case of `CCCCCCCCNC(=O)[C@H](Cc1ccccc1)NC(=O)[C@H](CCCCNC(=O)[C@@H](N)CCCCNC(=O)OCc1ccccc1Cl)NC(=O)[C@@H](N)CCCCNC(=O)OCc1ccccc1Cl`, the MIC (Candida parapsilosis) was 15 µM (≈ 15 µg/mL), the MIC [1] was 119 µM (≈ 119 µg/mL) and the MIC (Pseudomonas aeruginosa) was 120 µM (≈ 120 µg/mL). For the same compound, the MIC (Staphylococcus aureus [2]) was 8 µM (≈ 7.98 µg/mL), the hemolysis at 0.5 h, 100 µM [11] was 1% and the hemolysis at 0.5 h, 300 µM [12] was 10%. The MIC [4] was 7 µM (≈ 6.99 µg/mL), the Activity (Candida albicans [13]) was “Dose-dependent effect” and the pEC50 (Candida albicans [13]; Candida albicans, ATCC 10231, 0.5 h) was 4.77. For the same compound, the inhibition (Candida albicans [14]) was 43%, the Activity (Candida albicans [15]) was “Active” and the MIC (Pichia kudriavzevii) was 15 µM (≈ 15 µg/mL). For the same compound, the inhibition (Candida albicans [16]) was “Dose-dependent effect”, the Activity (Candida albicans [17]) was “inactive” and the MIC (Escherichia coli [5]) was 8 µM (≈ 7.98 µg/mL). It also gave an MIC (Staphylococcus aureus [6]) of 30 µM (≈ 29.9 µg/mL), an MIC (Candida albicans [7]) of 60 µM (≈ 59.9 µg/mL) and an MIC (Escherichia coli [8]) of 8 µM (≈ 7.98 µg/mL). It also gave an MIC (Acinetobacter baumannii) of 60 µM (≈ 59.9 µg/mL).

Compound NYSTATIN has a pEC50 (Candida albicans [13]) of 5.62.

Work on `OC(Cn1cncn1)(Cn1cncn1)c1ccc(F)cc1F` [FLUCONAZOLE] yielded an MIC (Candida albicans [7]) of 13 µM (≈ 3.98 µg/mL).

For `CCCCCCCCNC(=O)[C@H](Cc1ccccc1)NC(=O)[C@H](CCCCNC(=O)[C@@H](N)CCCCN)NC(=O)[C@@H](N)CCCCN`, the MIC (Candida parapsilosis) was 64 µM (≈ 42.3 µg/mL), the MIC [1] was > 256 µM and the MIC (Pseudomonas aeruginosa) was > 256 µM. The MIC (Staphylococcus aureus [2]) was 128 µM (≈ 84.6 µg/mL), the hemolysis at 0.5 h, 300 µM [12] was 10% and the MIC [4] was 32 µM (≈ 21.2 µg/mL). For the same compound, the MIC (Pichia kudriavzevii) was 128 µM (≈ 84.6 µg/mL), the MIC (Escherichia coli [5]) was > 256 µM and the MIC (Staphylococcus aureus [6]) was 128 µM (≈ 84.6 µg/mL). For the same compound, the MIC (Candida albicans [7]) was 256 µM (≈ 169 µg/mL), the MIC (Escherichia coli [8]) was > 256 µM and the MIC (Acinetobacter baumannii) was > 256 µM.

`CC1(C)S[C@@H]2[C@H](NC(=O)Cc3ccccc3)C(=O)N2[C@H]1C(=O)O` [PENICILLIN G] showed an MIC (Staphylococcus aureus [6]) of 6.6 µM (≈ 2.21 µg/mL).
